Only some compounds are listed: those with a hit (about 4.1% of all), similar ones and a draw of the others.
NF-kB neuron act = raises NF-kB expression in human neuronal cells; fold change at 12.5 µM; NF-kB reporter expression; stronger effect = higher value; 1.6% of 190,000 active; in the data active = fold change above about 3.3
FLuc inh counter = counter-screen for luciferase assay inhibitors: firefly luciferase inhibition; 1.5% of 200,000 active; inhibition, % at 10 µM; P08659; ATPLite firefly luciferase biochemical luminescence, 10 min;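 active = inhibition above about 50% when tested at 10 µM, limit read from the data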
Target sequence (P08659 whole entry, looked up): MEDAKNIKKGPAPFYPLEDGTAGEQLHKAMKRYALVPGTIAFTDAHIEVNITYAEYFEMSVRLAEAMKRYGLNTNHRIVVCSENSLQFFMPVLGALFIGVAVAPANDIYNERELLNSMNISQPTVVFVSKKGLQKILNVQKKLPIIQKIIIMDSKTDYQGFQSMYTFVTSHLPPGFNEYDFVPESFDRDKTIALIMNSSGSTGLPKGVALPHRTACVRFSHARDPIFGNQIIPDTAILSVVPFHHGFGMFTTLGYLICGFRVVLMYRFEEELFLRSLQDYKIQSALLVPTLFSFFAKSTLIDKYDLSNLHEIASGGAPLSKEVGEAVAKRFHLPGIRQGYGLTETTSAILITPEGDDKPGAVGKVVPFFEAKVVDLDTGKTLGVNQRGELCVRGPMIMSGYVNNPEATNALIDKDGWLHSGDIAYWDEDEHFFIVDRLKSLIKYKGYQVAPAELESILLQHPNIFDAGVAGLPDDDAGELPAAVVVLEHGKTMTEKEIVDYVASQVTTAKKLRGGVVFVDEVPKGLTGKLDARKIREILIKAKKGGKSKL
STAT1 act = STAT1 signaling activation; AID 932; activation (% of control), % at 5.5 µM; NIH 3T3 STAT1-luciferase reporter, IFN-gamma, luminescence; 100% = IFN-gamma alone, no compound; 2.6% of 200,000 active;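 active = activation above the screen-wide mean activation plus 3 SD, cut at about 130% in these data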;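 also: raw ratio to IFN-gamma control signal so 100% means no change and 0% no light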
APP 5'UTR act = APP 5'UTR luciferase reporter activation | SH-SY5Y APP 5'UTR luciferase reporter, luminescence; zero percent = DMSO vehicle wells | activation, % at 2 µM | 1% of 190,000 active | AID 1276;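 active = activation above a set limit, based on mean plus 3 SD of controls, cut at about 140% in these data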
FLuc stim CS = affects firefly luciferase, flagging false hits in luciferase stimulation screens; 200,000 tested, under 10 active; AID 1027; ATPlite luciferase biochemical, luminescence, 10 min; 0 = ATP-free wells, 1 = DMSO control; P08659; activation factor at 10 µM;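 active = luciferase activation factor, scaled between plate controls, of at least 2 with compound at 10 µM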
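Assay system – cell-free luciferase reagent · Medium – PBS-based ATP solution · Dosing – test compounds dosed from 2 mM stocks in 100% DMSO · Timing – 10 min, room temperature · Technique – light output (luminescence) · Measure – luminescence gain marking luciferase activators · Controls – No-ATP low control, compound-free enzyme-plus-ATP high control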
Active calls of the source: *; nt = no result shown.

SMILES | NF-kB neuron act | FLuc inh counter | STAT1 act | APP 5'UTR act | FLuc stim CS
CCOC(=O)/C=C(\C)N1N=C(c2ccccc2)CC1c1ccccc1 (stereo not drawn) | 2.5 | 9 | 142* | 83 | 0.9
O=C(CCCNS(=O)(=O)c1ccc(Cl)c(Cl)c1)NCCc1ccccn1 | 0.99 | 3 | 99 | 6 | 1
Cc1ccc(-c2nc(-c3ccccc3)no2)c(Cl)c1 | 1.6 | 95* | 38 | 166* | 0.1
NS(=O)(=O)c1ccc(Oc2ccc(S(N)(=O)=O)cc2)cc1 | 1.1 | -5 | 89 | 15 | 1.1
Cc1ccc(OC(=O)c2sc3ncn(C)c(=O)c3c2C)cc1 | 3.4* | 2 | 136* | 129 | 1
O=C(COc1ccccc1Cl)Nc1ccc2c(c1)OCCO2 | 2.8 | 39 | 116 | 190* | 0.6
Cc1ccc(C(=O)O)cc1NC(=S)NC(=O)c1ccc([N+](=O)[O-])c(C)c1 | 1.2 | 6 | 97 | 5 | 0.9
O=C(c1cc(COc2ccc(F)cc2Cl)on1)N1CCC(c2ccncc2)CC1 | 1.1 | -4 | 85 | -7 | 1
CN(C)c1ccc(Nc2nc(-c3cccnc3)cs2)cc1 | 4.3* | 78* | 147* | 188* | 0.2
Nc1ccccc1C(=O)N=Nc1[nH]c(N)c2ccccc12 | 2.3 | 79* | 111 | 54 | 0.2
O=C(/C=C/Nc1ccc(F)c(Cl)c1)c1ccco1 | 2.9 | 41 | 150* | 96 | 0.6
COc1ccc(CC(=O)Nc2cc(C)on2)cc1 | 1.2 | -2 | 102 | -5 | 1
O=C(O)c1ccc(Nc2ncc([N+](=O)[O-])cc2[N+](=O)[O-])cc1 | 0.93 | -3 | 99 | 28 | 1
COc1cc(-c2nc(-c3ccc(C)nc3OC)no2)cc(OC)c1OC | nt | -5 | nt | nt | 1
COc1ccc(N(CC(=O)Nc2ccccc2C(N)=O)S(=O)(=O)c2ccc(C)c([N+](=O)[O-])c2)cc1 | 1.1 | -7 | 111 | 16 | 1.1
COCCSc1nnc(NC(=O)C(C)(C)C)s1 | 1.7 | 15 | 118 | 20 | 0.9
Cc1cc(Oc2ccccc2)nc(N)n1 | 1.3 | -3 | 100 | -4 | 1
CCOC(=O)c1c(C)[nH]c(C(=O)NCc2ccco2)c1C | 1.3 | 8 | 108 | -11 | 0.9
COc1cc(-c2noc(-c3ccco3)n2)cc(OC)c1OC | 1.4 | -7 | 105 | -3 | 1.1
Cc1occc1C(=O)N/N=C/c1c[nH]c2ccccc12 | 3 | 16 | 132* | 143* | 0.8
CN(C)/C=N/c1sc2c(c1C(N)=O)CCCC2 | 1.4 | -4 | 120 | 7 | 1
O=C(O)CCC(=O)N1CCN(c2ccc(C(=O)c3ccc(F)cc3)cc2)CC1 | 1.2 | -6 | 98 | 13 | 1.1
C/C(=N\NC(=O)c1ccn(C)n1)c1ccc(NC(=O)C2CCCC2)cc1 | 0.99 | -5 | 135* | 8 | 1
Cc1cccc(-c2noc(-c3ccc4c(c3)OCO4)n2)c1 | nt | 82* | 86 | 186* | 0.2
COc1ccccc1C(=O)Nc1ccc2c(c1)OCO2 | 2.6 | 31 | 132* | 91 | 0.7
SMILES | NF-kB neuron act | FLuc inh counter | STAT1 act | APP 5'UTR act | FLuc stim CS
N#Cc1ccc(COn2nnc3ccccc32)cc1 | 1.5 | -4 | 119 | -13 | 1
Cc1cc(NC(=O)CCC(=O)NNC(=O)c2ccc(C(C)(C)C)cc2)no1 | 1.3 | 78* | 117 | 9 | 0.2
Clc1ccc(CSc2nc3ccncc3[nH]2)cc1 | 7.5* | 97* | 53 | 147* | 0
O=C(CSc1nncc2ccccc12)N1CCCCC1 | 1.9 | 6 | 130* | 22 | 0.9
COc1ccc(C/C(C)=N/NC(=S)Nc2ccccc2F)cc1 | 0.72 | 14 | 126 | 176* | 0.9
O=C(Oc1cccc([N+](=O)[O-])c1)c1cc(-c2ccccc2)nc2ccccc12 | 0.9 | -6 | 94 | -10 | 1.1
CCCOC1CCCN(C(=O)CCc2nnc(Cc3cccc(C)c3)o2)C1 (stereo not drawn) | 2.1 | -7 | 143* | 13 | 1.1
CC(=O)c1c(C)[nH]c(C(=O)OCc2ccccc2)c1C | 2.2 | 3 | 142* | 50 | 1
COCCn1c(C)cc(C(=O)CSc2nnc(C)s2)c1C | 1.3 | 70* | 64 | 22 | 0.3
COc1ccc(-n2nnnc2SCC(=O)Nc2nc3c(s2)CCCC3)cc1 | 1.2 | -6 | 101 | 4 | 1.1
Cc1cc(Nc2ccc(F)cc2F)n2nc(C)nc2n1 | 1.1 | 0 | 96 | -27 | 1
CSc1ccc(-c2ccco2)nn1 | 1.7 | 27 | 129* | 29 | 0.7
Cc1ccc(N2C(=O)c3ccc(N)cc3C2=O)cc1C | 3.7* | 19 | 141* | 34 | 0.8
CN(C)/C=N/C(=S)Nc1ccc(Br)cc1F | 2.2 | 7 | 130* | 6 | 0.9
Oc1ccc(CN2CCN(Cc3ccccc3)CC2)c2cccnc12 | 6* | nt | 102 | 12 | nt
COc1ccc(C(=O)/C=C/Nc2ccc([N+](=O)[O-])cc2)cc1 | 1.2 | 6 | 132* | 29 | 0.9
Cc1ccc(S(=O)(=O)Nc2cccc3ncccc23)s1 | 0.16 | -5 | 187* | -56 | 1.1
C=CCNC(=O)CCc1nnc(C2(c3ccc(Cl)cc3)CCC2)o1 | 2.9 | -2 | 140* | 57 | 1
COc1ccc(C(=O)Nc2nc3c(s2)Cc2cc(OC)ccc2-3)cc1 | 0.9 | 3 | 104 | 7 | 1
O=C(CN1CCN(c2ccc(F)cc2)CC1)Nc1ccccc1[N+](=O)[O-] | 1.1 | -7 | 97 | -4 | 1.1
COc1ccccc1NC(=O)c1csc2c1CCC(C)C2 (stereo not drawn) | 1.5 | 10 | 100 | -3 | 0.9
Cc1ccc(-c2nnc(-c3ccncc3)n2-c2ccc(C)cc2)cc1 | 1.2 | -4 | 107 | 4 | 1
C#CCNC(=O)C(C)c1ncc(C(F)(F)F)cc1Cl (stereo not drawn) | 1.2 | -2 | 92 | 7 | 1
C/C(=N\NC(=O)c1ccccn1)C12CC3CC(CC(C3)C1)C2 | 1.8 | 14 | 150* | 86 | 0.9
Cc1cc(SCCOc2ccccc2)nc(N)n1 | 2.5 | 0 | 129* | 3 | 1
SMILES | NF-kB neuron act | FLuc inh counter | STAT1 act | APP 5'UTR act | FLuc stim CS
O=C(Nc1ccc(-c2nc3ccccc3[nH]2)cc1)C1CCCO1 (stereo not drawn) | 4.6* | 90* | 87 | 180* | 0.1
CC(C)C(=O)Nc1ccc(-c2csc(-c3ccccc3)n2)cc1 | 1.8 | 2 | 142* | 133 | 1
O=C(O)CCC(=O)Nc1ccccc1C(=O)Nc1ccccc1 | 0.94 | -2 | 100 | 5 | 1
CCOC(=O)Nc1nnc(-c2cccc(OC)c2)s1 | 1.3 | 6 | 106 | -9 | 0.9
COc1cc(/C=N/N2CCOCC2)ccc1OCc1ccc(Cl)cc1 | 2.7 | 5 | 140* | 144* | 1
c1ccc2c(C3=NNC(=NC4CC4)SC3)c[nH]c2c1 | 2.5 | 53* | 123 | 119 | 0.5
CC(C)C(=O)Nc1ccc(-c2nc3cccnc3o2)cc1 | 2.7 | 67* | 147* | 151* | 0.3
O=c1c2ccccc2oc2nc(-c3ccco3)n(Cc3ccccc3)c(=O)c12 | 1 | 0 | 107 | -1 | 1
